ChEMBL document CHEMBL2010803, “Novel NSAID 1-acyl-4-cycloalkyl/arylsemicarbazides and 1-acyl-5-benzyloxy/hydroxy carbamoylcarbazides as potential anticancer agents and antioxidants” (Eur J Med Chem, 2012)
Active and inactive are the calls of the source. The calls are words filed in the database; no cut-off is given here.

Assays:
[1] = test system: Radical scavenging activity; assay: Antioxidant activity assessed as DPPH free radical scavenging activity at 100 uM after 20 mins by spectrophotometric analysis; format: functional
Outline: (§1)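 0.05 mM DPPH in absolute ethanol mixed with an equal volume of compound in DMSO (final 100 μM). Shaken and left 20 or 60 min, then absorbance read at 517 nm and percent activity calculated. Three replicates, averaged.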

Human alphaherpesvirus 1 = assay: Antiviral activity against HSV1 KOS infected in human lung fibroblast assessed as inhibition of virus-induced cytopathic effect at 0.32 to 100 uM; format: functional, organism-based
Outline: (§2)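 Confluent cell cultures were infected with 100 CCID50 of virus in the presence of test compound at 100, 40, 8, 1.6 and 0.32 μM. Cytopathic effect was scored once it was complete in untreated infected controls.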

[2] = test system: Vesicular stomatitis virus; assay: Antiviral activity against VSV infected in human lung fibroblast assessed as inhibition of virus-induced cytopathic effect at 0.32 to 100 uM; format: functional, organism-based
Glycine max = assay: Inhibition of soybean LOX assessed as conversion of sodium linoleate to 13- hydroperoxylinoleic acid at 100 uM
Influenza A virus [3] = assay: Antiviral activity against Influenza A virus H3N2 infected in MDCK cells assessed as inhibition of virus-induced cytopathic effect at 0.32 to 100 uM; format: functional, organism-based
Outline: (§3)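 Confluent MDCK monolayers were infected in the presence of the compound at 100, 40, 8, 1.6 and 0.32 μM. Viral cytopathicity was scored once it was complete in untreated infected control cultures.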

Feline coronavirus = assay: Antiviral activity against Feline coronavirus infected in feline CRFK cells assessed as inhibition of virus-induced cytopathic effect at 0.32 to 100 uM; format: functional, organism-based; outline: as §2
Coxsackievirus B4 [4] = assay: Antiviral activity against Coxsackievirus B4 infected in african green monkey Vero cells assessed as inhibition of virus-induced cytopathic effect at 0.32 to 100 uM; format: functional, organism-based; outline: as §2
[5] = test system: Human immunodeficiency virus 2; assay: Antiviral activity against HIV2 ROD infected in human CEM cells assessed as inhibition of virus-induced CEM giant cell formation at 0.32 to 100 uM after 4 days; format: functional, organism-based; details: ISOLATE ROD, CCRF-CEM
Outline: (§4)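 CEM cells (~3 × 10^5 cells/cm³) exposed to 100 CCID50/ml of virus and seeded into wells holding compound dilutions. Incubated 4 days at 37 °C, then giant cell formation examined microscopically.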

[6] = test system: Respiratory syncytial virus; assay: Antiviral activity against RSV infected in human cervix carcinoma cells assessed as inhibition of virus-induced cytopathic effect at 0.32 to 100 uM; format: functional, organism-based; outline: as §2
CCRF-CEM = assay: Cytostatic activity against human CEM cells after 3 days by coulter counter analysis; format: functional, cell-based; details: 72 h
Outline: (§5)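 300,000–500,000 cells/ml mixed 1:1 with compound dilutions and incubated at 37 °C for 2 days (L1210) or 3 days (CEM, HeLa). Cell number counted with a Coulter counter; HeLa trypsinized before counting.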

Influenza A virus [7] = assay: Antiviral activity against Influenza A virus H1N1 infected in MDCK cells assessed as inhibition of virus-induced cytopathic effect at 0.32 to 100 uM; format: functional, organism-based; outline: as §3
[8] = test system: Mammalian orthoreovirus 1; assay: Antiviral activity against Reovirus-1 infected in african green monkey Vero cells assessed as inhibition of virus-induced cytopathic effect at 0.32 to 100 uM; format: functional, organism-based; outline: as §2
Punta Toro virus = assay: Antiviral activity against Punta Toro virus infected in african green monkey Vero cells assessed as inhibition of virus-induced cytopathic effect at 0.32 to 100 uM; format: functional, organism-based; outline: as §2
Influenza B virus = assay: Antiviral activity against Influenza B virus infected in MDCK cells assessed as inhibition of virus-induced cytopathic effect at 0.32 to 100 uM; format: functional, organism-based; outline: as §3
Sindbis virus = assay: Antiviral activity against Sindbis virus infected in african green monkey Vero cells assessed as inhibition of virus-induced cytopathic effect at 0.32 to 100 uM; format: functional, organism-based; outline: as §2
HCT-116 = assay: Cytostatic activity against human HCT116 cells after 72 hrs by MTT assay; format: functional, cell-based; details: HCT-116, 72 h
Outline: (§6)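 Monolayers in DMEM with 10% FBS, 2 mM L-glutamine and penicillin/streptomycin, 37 °C, 5% CO2. Seeded at 1–3 × 10^4 cells/ml, then compound added in tenfold dilutions (10⁻⁸–10⁻⁴ M) for 72 h. MTT read at 570 nm; percent growth taken against time-zero and untreated controls. IC50 by linear regression; quadruplicate, at least two experiments.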

Human alphaherpesvirus 2 = assay: Antiviral activity against HSV2 G infected in human lung fibroblast assessed as inhibition of virus-induced cytopathic effect at 0.32 to 100 uM; format: functional, organism-based; details: strain G; outline: as §2
MCF7 = assay: Cytostatic activity against human MCF7 cells after 72 hrs by MTT assay; format: functional, cell-based; details: MCF7, 72 h; outline: as §6
NCI-H460 = assay: Cytostatic activity against human NCI-H460 cells after 72 hrs by MTT assay; format: functional, cell-based; details: NCI-H460, 72 h; outline: as §6
[9] = Antioxidant activity assessed as inhibition of AAPH-induced linoleic acid lipid peroxidation by measuring conjugated diene hydroperoxide level; format: functional; set-up: concentration or dose not given beside the values; details: dose or concentration not given here
Outline: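 Linoleic acid sodium salt (10 μL of 16 mM) in 0.05 M phosphate buffer pH 7.4 at 37 °C. Oxidation started under air with 50 μL of 40 mM AAPH. Conjugated diene hydroperoxide formation followed as absorbance rise at 234 nm; control contains the same DMSO level. At least triplicate.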

[10] = test system: Vesicular stomatitis virus; assay: Antiviral activity against Vesicular stomatitis virus infected in human cervix carcinoma cells assessed as inhibition of virus-induced cytopathic effect at 0.32 to 100 uM; format: functional, organism-based
Outline: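 Confluent human cervix carcinoma (HeLa) cultures received 100 CCID50 of VSV together with the compound at 100, 40, 8, 1.6 or 0.32 μM. Cytopathicity was read at the point of full CPE in infected, untreated control wells.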

Human respirovirus 3 = assay: Antiviral activity against Parainfluenza virus 3 infected in african green monkey Vero cells assessed as inhibition of virus-induced cytopathic effect at 0.32 to 100 uM; format: functional, organism-based; outline: as §2
[11] = test system: Human immunodeficiency virus 1; assay: Antiviral activity against HIV1 3B infected in human CEM cells assessed as inhibition of virus-induced CEM giant cell formation at 0.32 to 100 uM after 4 days; format: functional, organism-based; details: CCRF-CEM; outline: as §4
Coxsackievirus B4 [12] = assay: Antiviral activity against Coxsackievirus B4 infected in human cervix carcinoma cells assessed as inhibition of virus-induced cytopathic effect at 0.32 to 100 uM; format: functional, organism-based; outline: as §2
Felid alphaherpesvirus 1 = assay: Antiviral activity against Feline herpesvirus infected in feline CRFK cells assessed as inhibition of virus-induced cytopathic effect at 0.32 to 100 uM; format: functional, organism-based; outline: as §2
[13] = test system: Radical scavenging activity; assay: Antioxidant activity assessed as DPPH free radical scavenging activity at 100 uM after 60 mins by spectrophotometric analysis; format: functional; outline: as §1
HeLa = assay: Cytostatic activity against human HeLa cells after 3 days by coulter counter analysis; format: functional, cell-based; details: 72 h; outline: as §5
L1210 = assay: Cytostatic activity against mouse L1210 cells after 2 days by coulter counter analysis; format: functional, cell-based; details: L1210, 48 h; outline: as §5
Vaccinia virus = assay: Antiviral activity against Vaccinia virus infected in human lung fibroblast assessed as inhibition of virus-induced cytopathic effect at 0.32 to 100 uM; format: functional, organism-based; details: Orthopoxvirus vaccinia

SMILES	Activity [1]	inhibition (Human alphaherpesvirus 1)	inhibition [2]	inhibition (Glycine max)	inhibition (Influenza A virus [3])	inhibition (Feline coronavirus)	inhibition (Coxsackievirus B4 [4])	inhibition [5]	inhibition [6]	IC50 (CCRF-CEM) [µM]	inhibition (Influenza A virus [7])	inhibition [8]	inhibition (Punta Toro virus)	inhibition (Influenza B virus)	inhibition (Sindbis virus)	IC50 (HCT-116) [µM]	inhibition (Human alphaherpesvirus 2)	IC50 (MCF7) [µM]	inhibition [9] [%]	Activity [13]	further results
CC(C(=O)NNC(=O)NOCc1ccccc1)c1cccc(Oc2ccccc2)c1 (centres undefined)	inactive	inactive	inactive	6%	inactive	inactive	inactive	inactive	inactive	91	inactive	inactive	inactive	inactive	inactive	76	inactive	81	8	inactive	IC50 (NCI-H460): > 100 µM; inhibition [10]: inactive; inhibition (Human respirovirus 3): inactive; inhibition [11]: inactive; inhibition (Coxsackievirus B4 [12]): inactive; inhibition (Felid alphaherpesvirus 1): inactive; IC50 (HeLa): 76 µM; IC50 (L1210): 84 µM; inhibition (Vaccinia virus): inactive
CC(C(=O)NNC(=O)NNC(=O)NO)c1cccc(Cc2ccccc2)c1 (centres undefined)	28%	inactive	inactive	1%	inactive	inactive	inactive	inactive	inactive	> 250	inactive	inactive	inactive	inactive	inactive	> 100	inactive	> 100	28	53%	IC50 (NCI-H460): > 100 µM; inhibition [10]: inactive; inhibition (Human respirovirus 3): inactive; inhibition [11]: inactive; inhibition (Coxsackievirus B4 [12]): inactive; inhibition (Felid alphaherpesvirus 1): inactive; IC50 (HeLa): ≥ 250 µM; IC50 (L1210): > 250 µM; inhibition (Vaccinia virus): inactive
CC(C)Cc1ccc(C(C)C(=O)NNC(=O)NNC(=O)NOCc2ccccc2)cc1 (centres undefined)	11%	inactive	inactive	inactive	inactive	inactive	inactive	inactive	inactive	106	inactive	inactive	inactive	inactive	inactive	56	inactive	19	13	18%	IC50 (NCI-H460): 71 µM; inhibition [10]: inactive; inhibition (Human respirovirus 3): inactive; inhibition [11]: inactive; inhibition (Coxsackievirus B4 [12]): inactive; inhibition (Felid alphaherpesvirus 1): inactive; IC50 (HeLa): 98 µM; inhibition (Vaccinia virus): inactive
CC(C)Cc1ccc(C(C)C(=O)NNC(=O)NNC(=O)NO)cc1 (centres undefined)	24%	inactive	inactive	inactive	inactive	inactive	inactive	inactive	inactive	> 250	inactive	inactive	inactive	inactive	inactive	> 100	inactive	> 100	15	46%	IC50 (NCI-H460): > 100 µM; inhibition [10]: inactive; inhibition (Human respirovirus 3): inactive; inhibition [11]: inactive; inhibition (Coxsackievirus B4 [12]): inactive; inhibition (Felid alphaherpesvirus 1): inactive; IC50 (HeLa): > 250 µM; IC50 (L1210): > 250 µM; inhibition (Vaccinia virus): inactive
CC(Cc1ccc(O)c(O)c1)C(C)Cc1ccc(O)c(O)c1 (centres undefined)	80%																			91%	
CC(C(=O)NNC(=O)NC1CCCCC1)c1cccc(Cc2ccccc2)c1 (centres undefined)	3%	inactive	inactive	10%	inactive	inactive	inactive	inactive	inactive	25	inactive	inactive	inactive	inactive	inactive	22	inactive	16	31	10%	IC50 (NCI-H460): 23 µM; inhibition [10]: inactive; inhibition (Human respirovirus 3): inactive; inhibition [11]: inactive; inhibition (Coxsackievirus B4 [12]): inactive; inhibition (Felid alphaherpesvirus 1): inactive; IC50 (HeLa): 45 µM; inhibition (Vaccinia virus): inactive
CC(C(=O)NNC(=O)NNC(=O)NOCc1ccccc1)c1cccc(Oc2ccccc2)c1 (centres undefined)	8%	inactive	inactive	inactive	inactive	inactive	inactive	inactive	inactive	90	inactive	inactive	inactive	inactive	inactive	84	inactive	26	26	15%	IC50 (NCI-H460): > 100 µM; inhibition [10]: inactive; inhibition (Human respirovirus 3): inactive; inhibition [11]: inactive; inhibition (Coxsackievirus B4 [12]): inactive; inhibition (Felid alphaherpesvirus 1): inactive; IC50 (L1210): 103 µM; inhibition (Vaccinia virus): inactive
Cc1c(C)c2c(c(C)c1O)CCC(C)(C(=O)O)O2 (centres undefined)																			63		
